The text below walks through data of ChEMBL document CHEMBL2429859, “Inhibiting aberrant signal transducer and activator of transcription protein activation with tetrapodal, small molecule Src homology 2 domain binders: promising agents against multiple myeloma” (J Med Chem, 2013).

Active and inactive are the calls of the source. The rule behind the calls is not given here. A value given as a limit tells only on which side of the number the result lay.

The test system of series [1] is RPMI-8226. Briefly: Induction of apoptosis in human RPMI8226 cells at 10 to 20 uM by annexin V/propidium iodide staining-based flow cytometric analysis. It counts as functional, cell-based. As to conditions: TDE = time-dependent effect. A digest of the protocol: (§1)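 Apoptosis was measured by flow cytometry of Annexin V and propidium iodide staining. Viable, early apoptotic and late apoptotic cells were scored by quadrant, with time points at 24 and 48 h.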
On the technique in general: A flow cytometer gives signals particle by particle.

Series [2] deals with Tyrosine-protein kinase JAK2 (Homo sapiens) (UniProt O60674). Description: Inhibition of JAK2 JH1 domain (unknown origin) assessed as residual activity at 5 uM relative to control. Summed up: (§2)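 Kinase profiling used a KinomeScan at 5 µM across 132 kinases, including 37 with SH2 domains.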
In series [3] the target is T1, Signal transducer and activator of transcription 3 (Homo sapiens, UniProt P40763). Briefly: Inhibition of Stat3-mediated luciferase expression in human 8226 cells at 15 to 30 uM after 6 hrs relative to control. Format: cell-based. Summed up:
(§3)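 Myeloma cells stably carried a Stat3-driven firefly luciferase reporter (puromycin-selected) and a CMV-driven Renilla luciferase internal control (hygromycin-selected), each selected for 2 weeks. After drug treatment, dual luciferase activity was read as relative luciferase units, firefly/Renilla.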

Series [4] relates to XG6. Description: Induction of apoptosis in human XG6 cells at 10 to 20 uM by annexin V/propidium iodide staining-based flow cytometric analysis. It counts as functional, cell-based. Summed up:
as §1

A short description of series [5]: Cytotoxicity against CD138-positive BMNC isolated from multiple myeloma patient assessed as cell viability at 20 uM. Format: functional. The settings on record: Homo sapiens, read-out: Activity. Summed up: (§4)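 Bone marrow mononuclear cells were isolated by Ficoll-Paque separation from 6 myeloma patient aspirates, cultured, and treated with compound. Cells were stained for CD138 and Annexin V, and the decrease in CD138+ (myeloma) and CD138- (non-myeloma) populations was reported.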

The target in series [6] is T2, Tyrosine-protein kinase JAK3 (Homo sapiens) (UniProt P52333).
T2 sequence (whole entry): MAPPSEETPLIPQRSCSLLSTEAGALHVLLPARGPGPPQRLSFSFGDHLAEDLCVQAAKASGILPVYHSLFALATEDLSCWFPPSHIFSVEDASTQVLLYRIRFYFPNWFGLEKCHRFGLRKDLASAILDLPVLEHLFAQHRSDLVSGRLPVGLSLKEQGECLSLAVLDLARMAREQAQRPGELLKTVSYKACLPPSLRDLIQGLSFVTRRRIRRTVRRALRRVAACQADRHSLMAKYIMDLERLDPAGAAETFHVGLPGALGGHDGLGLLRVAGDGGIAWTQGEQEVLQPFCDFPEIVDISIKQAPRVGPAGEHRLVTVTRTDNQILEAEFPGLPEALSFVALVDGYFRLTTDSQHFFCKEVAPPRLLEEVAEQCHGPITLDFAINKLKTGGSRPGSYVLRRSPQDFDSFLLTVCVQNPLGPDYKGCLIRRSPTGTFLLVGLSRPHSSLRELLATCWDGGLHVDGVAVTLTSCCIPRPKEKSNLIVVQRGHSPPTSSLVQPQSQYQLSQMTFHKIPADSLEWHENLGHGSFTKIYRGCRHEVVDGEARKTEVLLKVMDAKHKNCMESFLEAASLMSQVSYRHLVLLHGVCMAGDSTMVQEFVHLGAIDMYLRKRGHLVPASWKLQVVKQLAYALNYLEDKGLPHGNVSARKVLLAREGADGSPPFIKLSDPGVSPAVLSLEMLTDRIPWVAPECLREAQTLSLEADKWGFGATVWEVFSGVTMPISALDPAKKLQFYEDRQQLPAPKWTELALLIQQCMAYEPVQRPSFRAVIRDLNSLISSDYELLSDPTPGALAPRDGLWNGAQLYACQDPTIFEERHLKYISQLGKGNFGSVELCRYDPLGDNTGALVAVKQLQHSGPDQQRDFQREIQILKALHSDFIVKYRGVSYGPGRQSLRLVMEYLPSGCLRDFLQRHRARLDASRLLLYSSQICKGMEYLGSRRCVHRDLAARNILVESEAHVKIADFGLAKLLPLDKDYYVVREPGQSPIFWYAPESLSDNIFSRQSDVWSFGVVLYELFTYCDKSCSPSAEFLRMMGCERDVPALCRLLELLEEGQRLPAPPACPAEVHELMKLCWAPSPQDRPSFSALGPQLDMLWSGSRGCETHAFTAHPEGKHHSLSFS
Briefly: Inhibition of JAK3 JH1 domain (unknown origin) assessed as residual activity at 5 uM relative to control. A digest of the protocol:
as §2

Series [7] is described as follows: Cytotoxicity against CD138-negative BMNC isolated from multiple myeloma patient assessed as cell viability at > 20 uM. As to conditions: human. A digest of the protocol: as §4
In series [8] the target is Tyrosine-protein kinase JAK1 (Homo sapiens) (UniProt P23458). Briefly: Inhibition of JAK1 (unknown origin) assessed as residual activity at 5 uM relative to control. A digest of the protocol:
as §2

Series [9] has as its system JJN-3. Briefly: Induction of apoptosis in human JJN-3 cells at 10 to 20 uM by annexin V/propidium iodide staining-based flow cytometric analysis. It counts as functional, cell-based. Summed up:
as §1

In series [10] the target is T1, Signal transducer and activator of transcription 3. Briefly: Inhibition of Stat3-mediated luciferase expression in human XG6 cells at 15 to 30 uM after 6 hrs relative to control. Format: cell-based. Summed up:
as §3

Series [11] in a line: Cytotoxicity against BMNC isolated from multiple myeloma patient assessed as inhibition of hematopoietic progenitor colony formation at 30 uM. The settings on record: human.
In series [12] the target is T1, Signal transducer and activator of transcription 3. Description: Inhibition of Stat3-mediated luciferase expression in human XG6 cells at 7.5 to 15 uM after 6 hrs relative to control. Format: cell-based. A digest of the protocol:
as §3

Series [13] deals with JJN-3. Description: Induction of apoptosis in human JJN-3 cells at 10 to 15 uM by annexin V/propidium iodide staining-based flow cytometric analysis. It counts as functional, cell-based. A digest of the protocol:
as §1

In series [14] the test system is XG6. Description: Cytotoxicity against human XG6 cells assessed as cell viability at 7.5 uM after 72 hrs by MTT assay. Format: functional, cell-based. Summed up: (§5)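 Myeloma lines were seeded at 1-3 x 10^4 cells per well onto compound or vehicle, in triplicate, and cultured 72 h at 37 °C in 5% CO2. Viability was measured colorimetrically by MTT assay relative to DMSO control. EC50 was fitted to a standard dose-response curve where applicable.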

Series [15] deals with RPMI-8226. Briefly: Cytotoxicity against human RPMI8226 cells assessed as cell viability at 7.5 uM after 72 hrs by MTT assay. Format: functional, cell-based. Summed up: as §5
Series [16] relates to JJN-3. Briefly: Inhibition of total Stat3 level in human JJN-3 cells at 5 to 10 uM after 6 hrs by Western blot analysis. Format: functional, cell-based. A digest of the protocol: (§6)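 Treated cells were washed in cold PBS and lysed 30 min on ice in Tris-HCl pH 7.4/NaCl/EDTA/1% NP-40 with PMSF, vanadate and protease inhibitors. Lysates were Bradford-normalized, and 10-30 µg protein was run on 7-10% SDS-PAGE and transferred to PVDF. Blots were blocked in 5% BSA/TBST, probed overnight at 4 °C, then with HRP secondary, and detected by ECL.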
Background: Immunoblotting shows a protein as a band on a membrane.

Series [17] has as its target T1, Signal transducer and activator of transcription 3. Description: Inhibition of Stat3-mediated luciferase expression in human 8226 cells at 7.5 to 15 uM after 6 hrs relative to control. It counts as cell-based. A digest of the protocol:
as §3

Series [18] concerns JJN-3. Description: Induction of apoptosis in human JJN-3 cells assessed as induction of PARP cleavage at 5 to 10 uM by Western blot analysis. Format: functional, cell-based. A digest of the protocol: as §6
Series [19] concerns RPMI-8226. Description: Induction of apoptosis in human RPMI8226 cells at 10 to 15 uM by annexin V/propidium iodide staining-based flow cytometric analysis. Format: functional, cell-based. As to conditions: TDE = time-dependent effect. Summed up: as §1
In series [20] the test system is XG6. Briefly: Induction of apoptosis in human XG6 cells at 10 to 15 uM by annexin V/propidium iodide staining-based flow cytometric analysis. It counts as functional, cell-based. Summed up:
as §1

T1 sequence (P40763 whole entry): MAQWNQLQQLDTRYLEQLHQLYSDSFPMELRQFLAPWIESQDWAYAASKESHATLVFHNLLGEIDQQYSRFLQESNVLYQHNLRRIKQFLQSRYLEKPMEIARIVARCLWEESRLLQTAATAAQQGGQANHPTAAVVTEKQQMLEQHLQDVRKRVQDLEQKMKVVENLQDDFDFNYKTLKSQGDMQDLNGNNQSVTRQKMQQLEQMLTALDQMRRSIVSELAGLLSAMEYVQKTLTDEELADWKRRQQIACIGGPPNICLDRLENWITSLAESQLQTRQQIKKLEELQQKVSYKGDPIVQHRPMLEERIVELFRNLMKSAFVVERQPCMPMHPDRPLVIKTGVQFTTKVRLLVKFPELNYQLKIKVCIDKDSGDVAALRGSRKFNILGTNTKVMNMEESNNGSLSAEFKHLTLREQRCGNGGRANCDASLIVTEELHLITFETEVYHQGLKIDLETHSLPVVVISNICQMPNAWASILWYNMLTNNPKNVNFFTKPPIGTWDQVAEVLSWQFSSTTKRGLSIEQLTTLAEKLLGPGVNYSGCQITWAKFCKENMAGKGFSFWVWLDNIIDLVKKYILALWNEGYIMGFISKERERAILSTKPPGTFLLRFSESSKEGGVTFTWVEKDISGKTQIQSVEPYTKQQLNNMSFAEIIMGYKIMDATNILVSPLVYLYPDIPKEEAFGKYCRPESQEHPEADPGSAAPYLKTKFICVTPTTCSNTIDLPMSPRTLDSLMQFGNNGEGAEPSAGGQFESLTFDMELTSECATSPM
Sequence of Tyrosine-protein kinase JAK1 (Homo sapiens) (P23458 whole entry): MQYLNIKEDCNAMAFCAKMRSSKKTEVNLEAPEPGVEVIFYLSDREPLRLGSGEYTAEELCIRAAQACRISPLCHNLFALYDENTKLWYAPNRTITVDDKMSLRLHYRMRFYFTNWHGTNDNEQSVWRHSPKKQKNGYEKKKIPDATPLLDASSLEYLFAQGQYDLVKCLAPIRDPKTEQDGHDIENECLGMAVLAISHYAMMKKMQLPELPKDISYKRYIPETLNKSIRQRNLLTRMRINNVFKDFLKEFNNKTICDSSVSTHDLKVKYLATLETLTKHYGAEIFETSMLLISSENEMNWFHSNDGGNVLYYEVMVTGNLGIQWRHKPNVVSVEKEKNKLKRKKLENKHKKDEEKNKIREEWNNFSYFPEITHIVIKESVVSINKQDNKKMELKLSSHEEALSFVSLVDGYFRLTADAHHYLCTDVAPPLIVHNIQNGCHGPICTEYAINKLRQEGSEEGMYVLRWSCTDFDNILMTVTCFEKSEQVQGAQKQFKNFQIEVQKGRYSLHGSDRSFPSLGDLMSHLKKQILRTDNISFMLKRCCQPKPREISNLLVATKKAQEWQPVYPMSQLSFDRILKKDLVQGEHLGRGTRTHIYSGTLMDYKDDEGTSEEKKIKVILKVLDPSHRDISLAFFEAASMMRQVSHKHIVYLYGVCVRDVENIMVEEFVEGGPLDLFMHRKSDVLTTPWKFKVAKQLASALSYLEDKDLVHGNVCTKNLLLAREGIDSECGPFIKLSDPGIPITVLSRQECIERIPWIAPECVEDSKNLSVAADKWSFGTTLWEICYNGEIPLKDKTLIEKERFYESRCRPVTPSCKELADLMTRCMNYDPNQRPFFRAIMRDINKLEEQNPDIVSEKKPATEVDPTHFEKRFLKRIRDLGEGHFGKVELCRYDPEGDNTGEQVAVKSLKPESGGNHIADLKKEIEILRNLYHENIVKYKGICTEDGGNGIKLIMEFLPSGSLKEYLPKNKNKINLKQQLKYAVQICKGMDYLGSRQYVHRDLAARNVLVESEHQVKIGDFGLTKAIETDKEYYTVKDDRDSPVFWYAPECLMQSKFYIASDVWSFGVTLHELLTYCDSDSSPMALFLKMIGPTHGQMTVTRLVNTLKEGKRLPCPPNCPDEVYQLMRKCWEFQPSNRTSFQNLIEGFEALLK
Sequence of Tyrosine-protein kinase JAK2 (Homo sapiens) (O60674 whole entry, the tested form may be a part): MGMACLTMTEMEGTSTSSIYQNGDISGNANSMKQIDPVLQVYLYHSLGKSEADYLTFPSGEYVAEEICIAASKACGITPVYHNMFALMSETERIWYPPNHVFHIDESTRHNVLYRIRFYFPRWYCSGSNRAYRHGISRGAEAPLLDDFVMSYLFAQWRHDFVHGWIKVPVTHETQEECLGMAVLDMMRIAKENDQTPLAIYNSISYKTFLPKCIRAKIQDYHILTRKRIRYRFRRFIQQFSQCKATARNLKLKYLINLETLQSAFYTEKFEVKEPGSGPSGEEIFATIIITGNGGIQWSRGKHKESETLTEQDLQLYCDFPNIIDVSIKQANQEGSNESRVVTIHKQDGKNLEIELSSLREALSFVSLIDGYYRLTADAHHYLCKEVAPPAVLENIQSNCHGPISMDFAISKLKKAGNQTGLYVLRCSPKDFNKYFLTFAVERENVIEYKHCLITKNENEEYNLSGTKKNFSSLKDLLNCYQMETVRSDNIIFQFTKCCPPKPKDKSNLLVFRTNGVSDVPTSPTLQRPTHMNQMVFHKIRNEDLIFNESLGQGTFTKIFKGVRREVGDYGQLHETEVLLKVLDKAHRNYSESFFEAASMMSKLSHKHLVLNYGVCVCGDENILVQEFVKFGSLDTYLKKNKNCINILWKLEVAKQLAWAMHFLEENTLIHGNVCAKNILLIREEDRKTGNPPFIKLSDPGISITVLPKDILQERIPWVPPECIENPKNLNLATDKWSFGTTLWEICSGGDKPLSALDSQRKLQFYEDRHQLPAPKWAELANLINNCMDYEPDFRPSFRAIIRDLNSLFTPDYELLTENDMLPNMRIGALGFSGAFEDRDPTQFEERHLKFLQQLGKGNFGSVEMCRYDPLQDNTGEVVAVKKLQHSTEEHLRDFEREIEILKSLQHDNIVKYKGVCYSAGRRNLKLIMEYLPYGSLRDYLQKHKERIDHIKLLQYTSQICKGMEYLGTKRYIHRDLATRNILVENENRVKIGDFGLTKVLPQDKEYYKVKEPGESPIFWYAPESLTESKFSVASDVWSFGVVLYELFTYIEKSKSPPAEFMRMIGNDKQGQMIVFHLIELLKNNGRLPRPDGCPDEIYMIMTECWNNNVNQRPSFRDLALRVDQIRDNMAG

Consider `Cc1ccc(S(=O)(=O)N(CC(=O)N(Cc2ccc(C3CCCCC3)cc2)c2ccc(C(=O)O)c(O)c2)Cc2ccccc2C(F)(F)F)cc1`, for which the Activity entry with RPMI-8226 [1] is “tde”; in [2] it was 84%; in [6] it was 84%; in series [7] it was “Non-toxic”; in series [8], 84%; in series [11] it was “Non-toxic”. In addition, the inhibition in series [3] and in [10] was 50% in each case. The result with XG6 [4] and with JJN-3 [9] was Active. Moreover, the viability at 20 µM in series [5] is more than 50%.
Take `O=C(O)c1ccc(N(Cc2ccc(C3CCCCC3)cc2)C(=O)CN(Cc2ccccc2C(F)(F)F)S(=O)(=O)c2c(F)c(F)c(F)c(F)c2F)cc1O`: the inhibition in [12] and in [17] was 50% each time. Also, the result in the series with JJN-3 [13], with XG6 [14], with RPMI-8226 [15], in the series with JJN-3 [18] and in the series on XG6 [20] was Active. For the same compound, the inhibition entry with JJN-3 [16] is “inactive”. Besides, the Activity result with RPMI-8226 [19] is “tde”.

In general, inhibition refers to the percentage by which the read-out fell short of the control.
